The text below walks through data of ChEMBL document CHEMBL2057132, “Structure-activity relationship of 2,2-dimethyl-2H-chromene based arylsulfonamide analogs of 3,4-dimethoxy-N-[(2,2-dimethyl-2H-chromen-6-yl)methyl]-N-phenylbenzenesulfonamide, a novel small molecule hypoxia inducible factor-1 (HIF-1) pathway inhibitor and anti-cancer agent” (Bioorg Med Chem, 2012).

Data set [1] addresses T1, Hypoxia inducible factors; HIF-1-alpha, HIF-2-alpha (Homo sapiens, UniProt Q16665+Q99814). In words: Inhibition of HIF1 transcriptional activity in human LN229 cells expressing VEGF-HRE-V6R and coexpressing luciferase, lac Z gene incubated for 1 hr in normoxia condition followed by 24 hrs in hypoxia condition by reporter gene assay. It is filed as cell-based. An outline of the steps: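 LN229 glioblastoma cells stably carrying a 6×VEGF-HRE bidirectional luciferase/lacZ reporter, 3 × 10^4 per well, grown 24 h normoxic in DMEM/10% FBS. Compound (serial dilutions in medium, 1% DMSO) added, 1 h normoxia, then 24 h at 1% O2, 37 °C. Lysate luciferase read by luminometer, as percent of untreated hypoxic cells. Triplicates, two independent experiments.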
On the technique in general: In a reporter assay the amount or activity of a reporter protein is the signal.

Data set [2] is described as follows: Downregulation of HIF1alpha protein level in human LN229 cells expressing VEGF-HRE-V6R at 10 uM incubated for 1 hr in normoxia condition followed by 24 hrs in hypoxia condition by Western blot analysis relative to control. It counts as functional, cell-based. To be noted: LN-229. In outline: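 LN229-V6R cells (2 × 10^5 per 35 mm dish) grown 24 h under normoxia. Compounds given at 10 μM in medium with 1% DMSO, 1 h normoxia, then 24 h hypoxia (1% O2) at 37 °C. SDS lysis, 12.5% gel, nitrocellulose, anti-HIF-1α and β-actin blots, ECL. Densitometry as percent of untreated hypoxic control, normalized to β-actin.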
(In general: Immunoblotting shows a protein as a band on a membrane.)

The target in data set [3] is T1, Hypoxia inducible factors; HIF-1-alpha, HIF-2-alpha. In words: Inhibition of HIF1 transcriptional activity in human LN229 cells expressing VEGF-HRE-V6R and coexpressing lac Z gene at 10 uM incubated for 1 hr in normoxia condition followed by 24 hrs in hypoxia condition by luciferase reporter gene assay relative to control; values are per cent of control.
Data set [4] is described as follows: Aqueous solubility of the compound at pH 7.4. It is filed as physicochemical.

Calls of active or inactive are those of the source. The calls are words filed in the database; no cut-off is given here.

The term IC50 denotes the point on the concentration scale where inhibition reaches its midpoint. Higher therefore signals lower potency. For the compound `CC1(C)C=Cc2cc(CN(c3ccccc3)S(=O)(=O)c3ccc([N+](=O)[O-])cc3)ccc2O1`, in data set [1], the half-inhibitory concentration (IC50) is 4.2 µM and the inhibition result is “Dose-dependent effect”.
Consider `CC1(C)C=Cc2cc(CN(c3ccc(F)cc3)S(=O)(=O)c3ccc([N+](=O)[O-])cc3)ccc2O1`, for which, in data set [1], the half-maximal inhibitory concentration (IC50) was found to be 4.8 µM and the inhibition entry is “Dose-dependent effect”.
The corresponding values for `CC(C)N(Cc1ccc2c(c1)C=CC(C)(C)O2)S(=O)(=O)c1ccc([N+](=O)[O-])cc1` are 3 µM and “Dose-dependent effect”.
Regarding `CC1(C)C=Cc2cc(CN(c3ccc(F)cc3)S(=O)(=O)c3cc(Cl)ccc3Cl)ccc2O1`, in data set [1], the IC50 was found to be 8 µM and the inhibition result was “Dose-dependent effect”.
With `CC(C)N(Cc1ccc2c(c1)C=CC(C)(C)O2)S(=O)(=O)c1ccc(F)cc1`, in data set [1], the IC50 worked out at 3.8 µM and the inhibition result is “Dose-dependent effect”. Besides, the outcome in data set [2] was inactive.
With `COc1ccc(S(=O)(=O)N(Cc2ccc3c(c2)C=CC(C)(C)O3)c2ccc(F)cc2)cc1OC`, in data set [1], the IC50 came out at 3.2 µM and the inhibition result was “Dose-dependent effect”. For the same compound, the outcome in data set [2] was inactive. In addition, in data set [3], the residual activity is less than 5%.
As a reminder, the solubility is the concentration that dissolves in the medium under given conditions. Read a low solubility as a poorly soluble substance. Consider `COc1ccc(S(=O)(=O)N(Cc2ccc3c(c2)C=CC(C)(C)O3)c2ccccc2)cc1OC`, for which, in data set [1], the half-inhibitory concentration (IC50) amounted to 1.6 µM and the inhibition result is “Dose-dependent effect”. Besides, in data set [2], the result was inactive. The same compound showed a solubility in data set [4] of less than 15 µg/mL. In addition, in data set [3], the residual activity is less than 5%.
In the case of `CC1(C)C=Cc2cc(CN(c3ccc(F)cc3)S(=O)(=O)c3ccc(F)cc3)ccc2O1`, in data set [1], the IC50 stood at 6.6 µM and the inhibition result was “Dose-dependent effect”.
The corresponding values for `CC1(C)C=Cc2cc(CN(c3ccccc3)S(=O)(=O)c3cc(Cl)ccc3Cl)ccc2O1` are 3.3 µM and “Dose-dependent effect”.
The corresponding values for `CC(C)N(Cc1ccc2c(c1)C=CC(C)(C)O2)S(=O)(=O)c1ccccc1` are 2.2 µM and “Dose-dependent effect”.
The corresponding values for `CC(C)N(Cc1ccc2c(c1)C=CC(C)(C)O2)S(=O)(=O)c1cc(Cl)ccc1Cl` are 16.8 µM and “Dose-dependent effect”.
On to `CC1(C)C=Cc2cc(CN(c3ccc(F)cc3)S(=O)(=O)c3ccccc3)ccc2O1`, for which, in data set [1], the half-maximal inhibitory concentration (IC50) stood at 7.2 µM and the inhibition result is “Dose-dependent effect”.
As to `CC1(C)C=Cc2cc(CN(c3ccccc3)S(=O)(=O)c3ccccc3)ccc2O1`, in data set [1], the IC50 amounted to 2.7 µM and the inhibition entry was “Dose-dependent effect”.
`COc1ccc(S(=O)(=O)N(Cc2ccc3c(c2)C=CC(C)(C)O3)C(C)C)cc1OC`: in data set [1], the half-maximal inhibitory concentration (IC50) came out at 1.5 µM and the inhibition result is “Dose-dependent effect”. The same compound gave an Activity in data set [2] of 30%. Moreover, in data set [3], the residual activity is less than 5%.
As for `CC1(C)C=Cc2cc(CN(c3ccccc3)S(=O)(=O)c3ccc(F)cc3)ccc2O1`, in data set [1], the IC50 was 4.8 µM and the inhibition entry was “Dose-dependent effect”.
